Test results: ChEMBL document CHEMBL1125740, “Heterocyclic quinones. 17. A new in vivo active antineoplastic drug: 6,7-bis(1-aziridinyl)-4-[[3-(N,N-dimethylamino)propyl]amino]-5,8- quinazolinedione” (J Med Chem, 1991)
Values joined by “and” are separate entries in the source; they are usually repeats but may differ in a detail not shown here. Equal entries are not always repeated.

Assays:
L1210 [1] = assay: Compound was evaluated in vivo for antitumor activity after intraperitoneal administration against L1210(935) for median day of death at an optimal dose of 0.2 mg/kg/injection at 1-4 day schedule.; assay type: functional, Mus musculus
In short: (§1)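 L1210 leukemia, maintained in DBA/2 mice, was given ip as 10⁵ cells on day 0 to F1 hybrid or strain-of-origin mice over 18 g, in groups of 8. Dosing was ip from day 1, and mortality was checked daily. Median day of death counts dying mice only. %ILS = 100×(treated − control median day of death)/control median. Tumor-free survivors were counted on day 60. Weight change is g/mouse at nadir.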

P388 [2] = assay: Compound was evaluated in vivo for antitumor activity after intraperitoneal administration against P388/L-PAM(14) for median day of death at an optimal dose of 0.5 mg/kg/injection at one day schedule.; assay type: functional, Mus musculus
P388 [3] = assay: Compound was evaluated in vivo for antitumor activity after intraperitoneal administration against P388/L-PAM(14) for % increase in life span at an optimal dose of 0.4 mg/kg/injection at 1,2,3,4 day schedule.; assay type: functional; conditions: Mus musculus, P388, ip
P388 [4] = assay: Compound was evaluated in vivo for antitumor activity after intraperitoneal administration against P388 (1313) for median day of death at an optimal dose of 1 mg/kg/injection; assay type: functional, Mus musculus
P388 [5] = assay: Compound was evaluated in vivo for antitumor activity after intraperitoneal administration against P388 (1303) for % increase in life span at an optimal dose of 0.75 mg/kg/injection; assay type: functional; conditions: Mus musculus, P388, ip
P388 [6] = assay: Compound was evaluated in vivo for antitumor activity after intraperitoneal administration against P388 (1303) for total dose at an optimal dose of 0.75 mg/kg/injection; assay type: functional, Mus musculus
B16 [7] = assay: Compound was evaluated in vivo for antitumor activity against B16 melanoma 2 after injecting the compound intravenously median tumor burden; assay type: functional, Mus musculus
L1210 [8] = assay: Compound was evaluated in vivo for antitumor activity after intraperitoneal administration against L1210(935) for mortality range at an optimal dose of 0.5 mg/kg/injection at 1 day schedule.; assay type: functional, Mus musculus; in short: as §1
B16 [9] = assay: Compound was evaluated in vivo for antitumor activity against B16 melanoma after injecting the compound intravenously for optimal dose; assay type: functional, Mus musculus
In short: (§2)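 30-60 mg tumor fragments implanted sc by trocar on day 0 into C57Bl/6-derived hosts (B16) or C3H/He-derived hosts (16/C). Drug given iv on days 6, 9 and 13 (B16) or 6, 9 and 12 (16/C), 10 mice per group. Tumors measured by caliper. T/C % taken from median tumor burden of treated vs control groups on day 15 (B16) or day 14 (16/C). Body weight change per mouse recorded at nadir.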

P388 [10] = assay: Compound was evaluated in vivo for antitumor activity after intraperitoneal administration against P388/L-PAM(14) for mortality range at an optimal dose of 0.5 mg/kg/injection at 1,4,7,11 day schedule.; assay type: functional, Mus musculus
B16 [11] = assay: Compound was evaluated in vivo for antitumor activity against B16 melanoma 2 after injecting the compound intravenously for percent T/C; assay type: functional, Mus musculus
P388 [12] = assay: Compound was evaluated in vivo for antitumor activity after intraperitoneal administration against P388/L-PAM(14) for total dose at an optimal dose of 1 mg/kg/injection; assay type: functional, Mus musculus
P388 [13] = assay: Compound was evaluated in vivo for antitumor activity after intraperitoneal administration against P388 (1313) for % increase in life span at an optimal dose of 1 mg/kg/injection; assay type: functional; conditions: Mus musculus, P388, ip
P388 [14] = assay: Compound was evaluated in vivo for antitumor activity after intraperitoneal administration against P388/L-PAM(14) for change in body weight at an optimal dose of 1 mg/kg/injection; assay type: functional, Mus musculus
P388 [15] = assay: Compound was evaluated in vivo for antitumor activity after intraperitoneal administration against P388 (1313) for total dose at an optimal dose of 0.2 mg/kg/injection; assay type: functional, Mus musculus
L1210 [16] = assay: Compound was evaluated in vivo for antitumor activity after intraperitoneal administration against L1210(935) for mortality range at an optimal dose of 0.1 mg/kg/injection at 1-4 day schedule.; assay type: functional, Mus musculus; in short: as §1
P388 [17] = assay: Compound was evaluated in vivo for antitumor activity after intraperitoneal administration against P388 (1313) for mortality range at an optimal dose of 0.2 mg/kg/injection; assay type: functional, Mus musculus
P388 [18] = assay: Compound was evaluated in vivo for antitumor activity after intraperitoneal administration against P388 (1313) for change in body weight at an optimal dose of 1 mg/kg/injection; assay type: functional, Mus musculus
B16 [19] = assay: Compound was evaluated in vivo for antitumor activity against B16 melanoma after injecting the compound intravenously for toxicity related death.; assay type: functional, Mus musculus; in short: as §2
P388 [20] = assay: Compound was evaluated in vivo for antitumor activity after intraperitoneal administration against P388 (1313) for change in body weight at an optimal dose of 0.25 mg/kg/injection; assay type: functional, Mus musculus
L1210 [21] = assay: Compound was evaluated in vivo for antitumor activity after intraperitoneal administration against L1210(935) for mortality range at an optimal dose of 0.2 mg/kg/injection at 1-4 day schedule.; assay type: functional, Mus musculus; in short: as §1
P388 [22] = assay: Compound was evaluated in vivo for antitumor activity after intraperitoneal administration against P388 (1313) for tumor free survivors at an optimal dose of 0.25 mg/kg/injection; assay type: functional, Mus musculus
P388 [23] = assay: Compound was evaluated in vivo for antitumor activity after intraperitoneal administration against P388/L-PAM(14) for total dose at an optimal dose of 0.1 mg/kg/injection at 1,2,3,4 day schedule.; assay type: functional, Mus musculus
L1210 [24] = assay: Compound was evaluated in vivo for antitumor activity after intraperitoneal administration against L1210(935) for tumor free survivors at an optimal dose of 0.125 mg/kg/injection at 1,4,7,11 day schedule.; assay type: functional, Mus musculus; in short: as §1
L1210 [25] = assay: Compound was evaluated in vivo for antitumor activity after intraperitoneal administration against L1210(935) for median day of death at an optimal dose of 0.4 mg/kg/injection at 1-4 day schedule.; assay type: functional, Mus musculus; in short: as §1
P388 [26] = assay: Compound was evaluated in vivo for antitumor activity after intraperitoneal administration against P388 (1313) for tumor free survivors at an optimal dose of 0.5 mg/kg/injection on day 60; assay type: functional, Mus musculus
L1210 [27] = assay: Compound was evaluated in vivo for antitumor activity after intraperitoneal administration against L1210(935)for % increase in life span at an optimal dose of 0.125 mg/kg/injection at 1,4,7,11day schedule.; assay type: functional; conditions: Mus musculus, L1210, ip; in short: as §1
P388 [28] = assay: Compound was evaluated in vivo for antitumor activity after intraperitoneal administration against P388 (1313) for change in body weight at an optimal dose of 0.2 mg/kg/injection; assay type: functional, Mus musculus
P388 [29] = assay: Compound was evaluated in vivo for antitumor activity after intraperitoneal administration against P388 (1313) for median day of death at an optimal dose of 0.2 mg/kg/injection; assay type: functional, Mus musculus
L1210 [30] = assay: Compound was evaluated in vivo for antitumor activity after intraperitoneal administration against L1210(935)for % increase in life span at an optimal dose of 0.2 mg/kg/injection at 1-4 day schedule.; assay type: functional; conditions: Mus musculus, L1210, ip; in short: as §1
L1210 [31] = assay: Compound was evaluated in vivo for antitumor activity after intraperitoneal administration against L1210(935) for tumor free survivors at an optimal dose of 0.5 mg/kg/injection at 1 day schedule.; assay type: functional, Mus musculus; in short: as §1
P388 [32] = assay: Compound was evaluated in vivo for antitumor activity after intraperitoneal administration against P388 (1313) for tumor free survivors at an optimal dose of 1 mg/kg/injection on day 60; assay type: functional, Mus musculus
P388 [33] = assay: Compound was evaluated in vivo for antitumor activity after intraperitoneal administration against P388 (1313) for total dose at an optimal dose of 0.5 mg/kg/injection; assay type: functional, Mus musculus

SMILES: CN(C)CCCNc1ncnc2c1C(=O)C(N1CC1)=C(N1CC1)C2=O
- Median day of death (L1210 [1]): 14
- Median day of death (P388 [2]): 18
- ILS at 0.4 mg/kg (P388 [3]): 43%
- Median day of death (P388 [4]): 19
- ILS at 0.75 mg/kg (P388 [5]): 68%
- Optimal dose (P388 [6]): 0.75 mg/kg
- Tumor burden (B16 [7]): 27 mg
- Mortality (L1210 [8]): 16 days
- Optimal dose (B16 [9]): 0.4 mg/kg and 0.2 mg/kg
- Mortality (P388 [10]): 32 days
- T/C (B16 [11]): 53%
- Total dose (P388 [12]): 1 mg/kg
- ILS at 1 mg/kg (P388 [13]): 70%
- Change in body weight (P388 [14]): -1.2 g mouse-1
- Optimal dose (P388 [15]): 0.8 mg/kg
- Mortality (L1210 [16]): 14 days
- Optimal dose (P388 [17]): 28 mg/kg
- Change in body weight (P388 [18]): -0.5
- Toxicity (B16 [19]): 0
- Change in body weight (P388 [20]): 2.4 g mouse-1
- Mortality (L1210 [21]): 14 days
- Survivors (P388 [22]): 0
- Total dose (P388 [23]): 0.4 mg/kg
- Survivors (L1210 [24]): 0
- Median day of death (L1210 [25]): 14
- Survivors (P388 [26]): 0
- ILS at 0.125 mg/kg (L1210 [27]): 18%
- Change in body weight (P388 [28]): 1.3 g mouse-1
- Median day of death (P388 [29]): 19.5
- ILS at 0.2 mg/kg (L1210 [30]): 27%
- Survivors (L1210 [31]): 0
- Survivors (P388 [32]): 0
- Optimal dose (P388 [33]): 2 mg/kg
